High-throughput results from PubChem.
Compounds with a hit are over-represented: about 2.9% of the library has one in this group of screens.
RBBP9 inhibitor – blocks human serine hydrolase RBBP9; O75884; recombinant RBBP9, FP-Rh probe fluorescence polarization; inhibition, % at 7.94 µM; 220,000 compounds, 0.2% hits; AID 1515;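 active = inhibition above the campaign mean of all tested compounds plus 3 SD, cut at about 14% in these data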;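 also: plate controls were DMSO wells with RBBP9 for no effect and wells lacking RBBP9 protein for full effect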
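Measured by – fluorescence polarization · Test system – RBBP9 protein · Input – 2.5 µM RBBP9 dispensing solution, before mixing · Measure – percent inhibition from mP, scaled between DMSO and no-protein wells · Benchmarks – DMSO-treated enzyme wells and wells lacking RBBP9 · Times – preincubation 30 min plus labeling 45 min at 25 °C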
RanGTP-Impb inh – inhibitors of RanGTP-importin-beta interaction, primary screen, biochemical, FRET, CFP-Ran, YFP-importin-beta, homogeneous; cell-free CFP-Ran/YFP-importin-beta FRET ratio; 300,000 compounds, 1.1% hits; AID 2216; inhibition, % (concentration not given with the values);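 active = more than half of the replicate wells show a fall in the fluorescence ratio signal beyond about 16%, limit read from the data, passing the limit was not always enough; inconclusive = exactly half of the replicate wells pass the set limit; inactive = fewer than half of replicates pass the limit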;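 also: 0% = DMSO wells and 100% = Ran loaded with GDP instead of GTP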
Runt-CBFb FRET – Runt domain-CBFb interaction inhibition. Q01196+Q13951. Cerulean-Runt/Venus-CBFb FRET ratio 530/480, 1 h. inhibition, % at 20 µM. 220,000 compounds, 0.46% hits. AID 1496;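 active = inhibition over about 50% at 20 µM in the single-dose screen, limit read from the data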;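 also: 0% = DMSO wells and 100% = excess unlabeled CBFb competitor control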
Target sequence (Q01196 whole entry, looked up, the tested form may be a part): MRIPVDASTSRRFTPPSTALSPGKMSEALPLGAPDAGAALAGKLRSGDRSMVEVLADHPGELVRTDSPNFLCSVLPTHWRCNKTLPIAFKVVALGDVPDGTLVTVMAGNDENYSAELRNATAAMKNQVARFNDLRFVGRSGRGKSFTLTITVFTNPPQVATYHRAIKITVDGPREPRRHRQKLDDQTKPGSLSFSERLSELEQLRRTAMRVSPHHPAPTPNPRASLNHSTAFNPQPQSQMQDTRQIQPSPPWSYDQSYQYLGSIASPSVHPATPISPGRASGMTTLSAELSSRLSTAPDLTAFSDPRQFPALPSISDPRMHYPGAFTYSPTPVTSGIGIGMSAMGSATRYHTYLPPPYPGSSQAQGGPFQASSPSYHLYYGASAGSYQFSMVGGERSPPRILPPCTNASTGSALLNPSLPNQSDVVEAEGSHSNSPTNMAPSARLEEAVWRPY
Target sequence (Q13951 whole entry, looked up, the tested form may be a part): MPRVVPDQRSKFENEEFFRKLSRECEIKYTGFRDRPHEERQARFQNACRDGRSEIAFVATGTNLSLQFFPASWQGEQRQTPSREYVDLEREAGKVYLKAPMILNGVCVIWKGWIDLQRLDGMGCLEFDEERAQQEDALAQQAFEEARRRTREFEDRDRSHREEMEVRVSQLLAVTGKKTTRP
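Assay system: Cerulean-Runt domain / Medium: Tris 50 mM pH 7.5, KCl, K2SO4, 0.01% BSA / Timing: protein complex preformed 1 h, compound exposure 1 h, room temperature, dark / Measured by: FRET, excitation 422 nm, emission at 530 and 480 nm / Evaluation: loss of energy transfer signal / Control set: 5 µM unlabeled CBFb as full-inhibition high control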
Hck-Nef inh – inhibitors of human Hck kinase activated by Nef | inhibition, % at 20 µM | P08631 | 220,000 compounds, 0.68% hits | Recombinant Hck-YEEI plus Nef, Z-Lyte FRET kinase assay;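 active = Hck-Nef kinase inhibition above about 50%, limit read from the data; inactive = inhibition below that limit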;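 also: 0% = DMSO with Hck plus Nef and 100% = Hck alone without Nef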
M18AAP inhibitor – PfM18AAP enzyme inhibition. 290,000 compounds, 1.2% hits. recombinant PfM18AAP, H-Glu-NHMec fluorogenic cleavage. inhibition, % at 7.35 µM. AID 1822;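 active = inhibition above the campaign mean inhibition over all tested compounds plus 3 SD, cut at about 28% in these data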;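 also: 0% = plate median of test compound wells and 100% = 2 mM ZnCl2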
Runt-SMMHC FRET – inhibitors of human RUNX1 Runt domain binding to CBFb-SMMHC. Q01196+Q13951. Cerulean-Runt/Venus-CBFb-SMMHC FRET ratio 530/480, 1 h. inhibition, % at 20 µM. 220,000 compounds, 0.74% hits. AID 1434;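 active = mean inhibition across duplicate retests at 20 µM reaching about 50%, limit read from the data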;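 also: 0% = DMSO wells and 100% = wells with excess untagged CBFb-SMMHC; inhibitors lower the FRET ratio by blocking Runt binding to CBFb-SMMHC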
Hck-Nef confirm – confirmation of Hck-Nef kinase inhibitors; Recombinant Hck-YEEI:Nef, Z-Lyte FRET kinase assay; shares compounds with Hck-Nef inh; 1,300 compounds, 28% hits; calls only at 10 µM;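 active = average inhibition of at least 50%, with Z-scores no higher than 3 in both the phospho-tyrosine peptide and fluorescence counterscreens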
Numbers without * were called inactive; i = inactive; u = inconclusive; x = not tested or not shown; + = active, no number.

SMILES	RBBP9 inhibitor	RanGTP-Impb inh	Runt-CBFb FRET	Hck-Nef inh	M18AAP inhibitor	Runt-SMMHC FRET	Hck-Nef confirm
CCOCCCNC(=O)c1c(N)n(-c2ccc3c(c2)OCO3)c2nc3ccccc3nc12	2	133*	12	27	4	40	x
CCOC(=O)C1CCN(c2nc3c(C)cccn3c(=O)c2/C=C(\C#N)S(=O)(=O)c2ccccc2)CC1	-14	7	-29	-6	-2	-39	x
O=C(Cn1cnc([N+](=O)[O-])c1)NCCc1ccccc1	x	5	x	x	-14	x	x
Nc1c(C(=O)NC2CC2)sc2nc3c(c(-c4ccco4)c12)CC/C3=C/c1ccco1	1	x	27	85*	13	-19	i
CCN(CC(=O)NCc1ccc(Cl)cc1)C(=O)COc1cccc(C(F)(F)F)c1	x	0	x	x	x	x	x
CSc1ccccc1NC(=O)c1cc(-c2cccnc2)nc2ccc(Br)cc12	-10	0	-2	57*	-3	-3	i
Cc1ccc2cc(C#N)c(NCCNC(=O)C3CCC3)nc2c1C	0	19*	38	8	2	78*	x
c1ccc(COc2ccc(Nc3ncnc4nc[nH]c34)cc2)cc1	0	-2	0	69*	6	-3	+
Clc1ccc(/C=N/Nc2ncnc3nc[nH]c23)cc1	-6	-3	2	84*	0	2	+
COc1ccc(-c2oc3ncnc(NCCCN4CCOCC4)c3c2-c2ccc(OC)cc2)cc1	-8	1	-2	94*	-7	-8	+
Cc1cc(=O)oc2c3c(ccc12)OC/C3=N/N	-2	0	3	16	-3	-2	x
COc1cccc(/C=N/NC(=O)c2cc3c(OC)ccc(OC)c3[nH]2)c1O	x	u	x	x	-5	x	x
O=C(C[n+]1ccccc1)N/N=C/c1cc(Br)cc(Br)c1O	x	-3	x	x	5	x	x
O=[N+]([O-])c1cccc(N=Cc2sc3ccccc3c2O)c1	-9	-1	47	17	7	87*	x
O=C(Nc1nnc(SCc2c(Cl)cccc2Cl)s1)c1ccc2ncsc2c1	0	0	0	110*	3	0	+
O=C1CN(C(=O)COC(=O)/C=C/c2ccco2)c2ccccc2N1	-4	u	4	53*	2	2	i
CCN1CCN(C(CNS(=O)(=O)c2ccccc2)c2ccccc2)CC1 (stereo unspecified)	x	1	x	x	0	x	x
CC(=O)NC(CC(=O)Oc1ccc(C)cc1Br)c1ccccc1 (stereo unspecified)	x	10	x	x	3	x	x
O=[N+]([O-])c1ccc(S(=O)(=O)NCC2CCCO2)cc1 (stereo unspecified)	4	2	4	3	-11	3	x
CN1CCN(NC(=S)Nc2ccccc2)CC1	-3	-3	2	24	0	0	x
C=CCN1C(=O)SC(Cc2cccc(OC)c2O)C1=O (stereo unspecified)	-3	3	4	20	5	0	x
COC(=O)CCCc1nc2ccccc2s1	4	10	0	3	3	-1	x
Cc1cccc(Nc2sc(C(=O)c3cc4cc(Cl)ccc4o3)c(N)c2C#N)c1	-2	2	-12	56*	3	-114	i
O=c1cc(N2CCCCC2)[nH]c(=O)n1C1CCCCC1	11	12	2	13	2	-6	x
Cc1cc(C)c2c(N)c(C(=O)Nc3ncc(C)s3)sc2n1	-1	x	65*	15	10	95*	x
CCN1CCN(Cc2ccc(NC(=O)c3ccc(C)c(NC(=O)c4ccno4)c3)cc2C(F)(F)F)CC1	x	-1	1	101*	x	3	+
